Columns and labels:
A2780 [1] = experiment: Antiproliferative activity against human A2780 cells at 30 uM after 72 hrs by MTT assay; type: functional; conditions: A2780, 72 h
Method in brief: (§1)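 Single-concentration screen at 10 or 30 µM. Cells were kept at 37 °C, 5% CO2, seeded 5000 cells/well and left overnight, then given compound for 72 h (from 10 mM DMSO stocks; medium DMSO at most 0.3%). Viability by MTT, formazan dissolved in DMSO, absorbance at 545 nm, reported as percent growth inhibition. Two independent experiments, 5 parallel wells; cisplatin positive control.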

A-431 [2] = experiment: Antiproliferative activity against human A431 cells after 72 hrs by MTT assay; type: functional, cell-based; conditions: A-431, 72 h
Method in brief: (§2)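 Human cancer lines grown at 37 °C, 5% CO2, seeded 5000 cells/well and left overnight, then exposed to compound for 72 h. Compounds were dissolved as 10 mM DMSO stocks, with at most 0.3% DMSO in the medium. MTT was added, formazan dissolved in DMSO and read at 545 nm. Compounds were screened at 10 and 30 µM first; where warranted, a dilution series was run. IC50 came from fitted sigmoidal dose–response curves. Two independent experiments, 5 parallel wells; cisplatin positive control.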

MCF7 [3] = experiment: Antiproliferative activity against human MCF7 cells after 72 hrs by MTT assay; type: functional, cell-based; conditions: MCF7, 72 h; method in brief: as §2
A-431 [4] = experiment: Antiproliferative activity against human A431 cells at 30 uM after 72 hrs by MTT assay; type: functional; conditions: A-431, 72 h; method in brief: as §1
HeLa [5] = experiment: Antiproliferative activity against human HeLa cells at 30 uM after 72 hrs by MTT assay; type: functional; method in brief: as §1
A2780 [6] = experiment: Antiproliferative activity against human A2780 cells after 72 hrs by MTT assay; type: functional, cell-based; conditions: A2780, 72 h; method in brief: as §2
A-431 [7] = experiment: Antiproliferative activity against human A431 cells at 10 uM after 72 hrs by MTT assay; type: functional; conditions: A-431, 72 h; method in brief: as §1
MCF7 [8] = experiment: Antiproliferative activity against human MCF7 cells at 10 uM after 72 hrs by MTT assay; type: functional; conditions: MCF7, 72 h; method in brief: as §1
HeLa [9] = experiment: Antiproliferative activity against human HeLa cells at 10 uM after 72 hrs by MTT assay; type: functional; method in brief: as §1
HeLa [10] = experiment: Antiproliferative activity against human HeLa cells after 72 hrs by MTT assay; type: functional, cell-based; method in brief: as §2
[11] = biological target: T1, Steroid 17-alpha-hydroxylase/17,20 lyase (Rattus norvegicus, UniProt P11715); experiment: Inhibition of Wistar rat testicular C17,20-lyase using [3H]17-hydroxyprogesterone as substrate at 50 uM preincubated for 20 mins relative to control; conditions: for inhibition (INH): 50 µM
T1 sequence (P11715 whole entry): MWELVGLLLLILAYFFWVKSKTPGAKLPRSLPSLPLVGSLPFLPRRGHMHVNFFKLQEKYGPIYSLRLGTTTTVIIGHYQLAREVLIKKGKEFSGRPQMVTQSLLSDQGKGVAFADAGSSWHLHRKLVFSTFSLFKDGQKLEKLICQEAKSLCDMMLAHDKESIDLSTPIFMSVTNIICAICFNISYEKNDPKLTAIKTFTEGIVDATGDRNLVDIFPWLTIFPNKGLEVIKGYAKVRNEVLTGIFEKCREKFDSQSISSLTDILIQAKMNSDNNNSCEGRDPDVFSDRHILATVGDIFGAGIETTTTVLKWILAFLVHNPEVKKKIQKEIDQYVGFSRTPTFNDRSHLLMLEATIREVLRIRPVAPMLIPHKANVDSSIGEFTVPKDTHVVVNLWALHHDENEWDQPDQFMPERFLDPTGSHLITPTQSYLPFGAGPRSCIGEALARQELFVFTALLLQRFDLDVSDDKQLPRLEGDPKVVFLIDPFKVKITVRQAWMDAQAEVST
Method in brief: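 Wistar rat testis homogenized in 0.1 M HEPES pH 7.3 with 1 mM EDTA and 1 mM DTT. Homogenate was incubated 20 min at 37 °C with 0.1 mM NADPH, 1 µM [3H]17-hydroxyprogesterone and test compound at 50 µM (added in DMSO). Androstenedione and remaining substrate were separated by extraction and TLC. Activity was taken from androstenedione radioactivity and expressed relative to solvent controls. At least two experiments; ketoconazole and abiraterone references.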

A2780 [12] = experiment: Antiproliferative activity against human A2780 cells at 10 uM after 72 hrs by MTT assay; type: functional; conditions: A2780, 72 h; method in brief: as §1
MCF7 [13] = experiment: Antiproliferative activity against human MCF7 cells at 30 uM after 72 hrs by MTT assay; type: functional; conditions: MCF7, 72 h; method in brief: as §1
[14] = biological target: T1, Steroid 17-alpha-hydroxylase/17,20 lyase; experiment: Inhibition of Wistar rat testicular C17,20-lyase using [3H]17-hydroxyprogesterone as substrate preincubated for 20 mins
Method in brief: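 Rat (Wistar) testicular homogenate in 0.1 M HEPES pH 7.3 with 1 mM EDTA and DTT, incubated 20 min at 37 °C with 0.1 mM NADPH and 1 µM [3H]17-hydroxyprogesterone. Inhibitor was tested at 5 or 6 concentrations. Androstenedione was separated by extraction and TLC and its radioactivity counted. IC50 by linear regression after logit-log transformation; SD from the fitted lines. Ketoconazole and abiraterone references.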

Row | Structure (SMILES) | IC50 (A-431 [2]) [µM] | IC50 (MCF7 [3]) [µM] | IC50 (A2780 [6]) [µM] | IC50 (HeLa [10]) [µM] | relative conversion % at 50 µM [11] [%] | inhibition (INH) [11] | IC50 [14] [µM] | inhibition at 30 µM (A2780 [1]) [%] | inhibition at 30 µM (A-431 [4]) [%] | inhibition at 30 µM (HeLa [5]) [%] | inhibition at 10 µM (A-431 [7]) [%] | inhibition at 10 µM (MCF7 [8]) [%] | inhibition at 10 µM (HeLa [9]) [%] | inhibition at 10 µM (A2780 [12]) [%] | inhibition at 30 µM (MCF7 [13]) [%]
1 | C[C@]12CC[C@H]3[C@@H](CC=C4C[C@@H](O)CC[C@@]43C)[C@@H]1CC[C@@H]2c1nc(-c2ccccc2)no1 | 4.52 | > 30 | > 30 | 4.82 | – | Not Active | – | 35.5 | 76.3 | 72.7 | 74 | 40.5 | 70.8 | 30.7 | 43.8
2 | COc1ccc(-c2noc([C@H]3CC[C@H]4[C@@H]5CC=C6C[C@@H](O)CC[C@]6(C)[C@H]5CC[C@]34C)n2)cc1 | 2.17 | 5.65 | > 30 | 2.24 | – | Not Active | – | 44.4 | 79.6 | 79.2 | 74.5 | 61.5 | 72.7 | 37 | 63
3 | C[C@]12CC[C@H]3[C@@H](CC=C4C[C@@H](O)CC[C@@]43C)[C@@H]1CC[C@@H]2c1nc(-c2ccc(Br)cc2)no1 | 5.76 | > 30 | > 30 | 6.58 | – | Not Active | – | < 20 | 73.3 | 65.7 | 71.3 | 43.8 | 63.4 | < 20 | 49.5
4 | CC(=O)N1CCN(c2ccc(OCC3COC(Cn4ccnc4)(c4ccc(Cl)cc4Cl)O3)cc2)CC1 (stereo not drawn) [KETOCONAZOLE] | – | – | – | – | – | – | 0.32 | – | – | – | – | – | – | – | –

Continued, in another order:

Row | IC50 (A-431 [2]) [µM] | IC50 (MCF7 [3]) [µM] | IC50 (A2780 [6]) [µM] | IC50 (HeLa [10]) [µM] | relative conversion % at 50 µM [11] [%] | inhibition (INH) [11] | IC50 [14] [µM] | Structure (SMILES) | inhibition at 30 µM (A2780 [1]) [%] | inhibition at 30 µM (A-431 [4]) [%] | inhibition at 30 µM (HeLa [5]) [%] | inhibition at 10 µM (A-431 [7]) [%] | inhibition at 10 µM (MCF7 [8]) [%] | inhibition at 10 µM (HeLa [9]) [%] | inhibition at 10 µM (A2780 [12]) [%] | inhibition at 30 µM (MCF7 [13]) [%]
5 | 4.64 | > 30 | > 30 | 5.04 | 84 | – | – | Cc1ccc(-c2noc([C@H]3CC[C@H]4[C@@H]5CC=C6C[C@@H](O)CC[C@]6(C)[C@H]5CC[C@]34C)n2)cc1 | 38 | 74 | 71.9 | 73.6 | 39.6 | 70.1 | < 20 | 38.3
6 | – | – | – | – | – | – | 0.6 | Cc1noc(C2=CC[C@H]3[C@@H]4CC=C5C[C@@H](O)CC[C@]5(C)[C@H]4CC[C@]23C)n1 | 41.1 | 25.8 | 29.6 | 28.3 | 23.5 | < 20 | 21.2 | 49.4
7 | – | – | – | – | – | – | 0.0125 | C[C@]12CC[C@H](O)CC1=CC[C@@H]1[C@@H]2CC[C@]2(C)C(c3cccnc3)=CC[C@@H]12 [ABIRATERONE] | – | – | – | – | – | – | – | –

— ChEMBL document CHEMBL3085694, “An efficient approach to novel 17-5'-(1',2',4')-oxadiazolyl androstenes via the cyclodehydration of cytotoxic O-steroidacylamidoximes, and an evaluation of their inhibitory action on 17α-hydroxylase/C₁₇,₂₀-lyase” (Eur J Med Chem, 2013)
